Shown is part of a subset that was picked to be rich in hits.
H69AR growth 86K – growth inhibitors of human H69AR lung tumor cells; H69AR lung tumor viability, ATP luminescence, 72 h; stronger effect = lower value; viability, % at 10 µM; 85,000 tested, 6% active; AID 598;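 active = viability at or below 40%; inactive = viability above 40%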;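 also: multidrug resistant small cell line overexpressing MRP-1 efflux transporter; 100% = mean luminescence of untreated control wells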
HCT116 bCat-KO – beta-catenin-lacking colon tumor cell growth suppression | HCT116 beta-catenin knockout viability, CellTiter-Glo, 60 h; stronger effect = lower value | AID 818 | viability, % at 10 µM | 140,000 tested, 1.5% active;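 active = viability at or under a set limit, the compound median less 4 SD, cut at about 6% in these data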;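 also: 0% = Hyamine 1622 control at 20 µM and 100% = untreated cell control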
HCT116 PTEN-null – PTEN-deleted cell growth suppression | HCT116 PTEN-null viability, CellTiter-Glo, 60 h; stronger effect = lower value | viability, % at 10 µM | 140,000 tested, 1.2% active | AID 827;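 active = viability at or below a set limit, 4 SD under the median of all tested compounds, cut at about 3.7% in these data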;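 also: PTEN knockout HCT116 line with beta catenin targeted HCT116 as companion control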
Fibroblast inh – blocks proliferation of human lung fibroblasts | LL 47 human lung fibroblast viability, ATP luminescence; stronger effect = lower value | AID 719 | 85,000 tested, 1.1% active | viability, % at 10 µM;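 active = viability at or below 50% in the single dose screen; inactive = viability above 50%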;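 also: compound exposure lasted 72 h before the ATP readout; 100% = median luminescence of untreated cell-only wells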
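Material: Human LL 47 lung fibroblast cells | Input: 1,150 cells/well | Buffer or medium: IMEM plus 15% FBS | Compound dosing: 0.1% DMSO in all compound wells | Times: Overnight cell rest, 72 h compound treatment at 37 °C | Signal: CellTiter-Glo luminescence measuring cellular ATP | Measure: % viability versus median cells-only luminescence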
HUVEC prolif 384 – blocks proliferation of human endothelial cells | viability, % at 10 µM (by protocol) | HUVEC proliferation, CellTiter-Glo luminescence, 72 h; stronger effect = lower value | 86,000 tested, 1.1% active;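 active = viability at or below 30%; inactive = viability above 30%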;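 also: 100% = median luminescence of DMSO-only cell control wells on each plate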
Numbers without * were called inactive.

Results for O=[N+]([O-])c1ccc2nc(/C=C/c3ccc(Cl)cc3)[nH]c2c1 ?
HCT116 bCat-KO: 2.1*; HCT116 PTEN-null: 2.8*

What do the screens show for `COc1ccc(C(NC(C)=O)c2ccc3cccnc3c2O)c(OC)c1` (stereo not drawn)?
H69AR growth 86K: 0.9*; HCT116 bCat-KO: 3.7*; HCT116 PTEN-null: 2.5*; Fibroblast inh: 15*; HUVEC prolif 384: 2.4*

Results for CCc1nc(Nc2ccc3c(c2)OCCO3)c2oc3ccccc3c2n1 ?
H69AR growth 86K: 38*; HCT116 bCat-KO: 68; HCT116 PTEN-null: 60; Fibroblast inh: 89; HUVEC prolif 384: 40

What do the screens show for `O=C(CC(c1ccccc1)c1ccccc1O)NCc1ccccc1Cl` (stereo not drawn)?
HCT116 bCat-KO: 79; HCT116 PTEN-null: 67

Results for O=C(CSc1nc(-c2cccs2)cc(C(F)(F)F)n1)Nc1cc(OCC(F)(F)F)cc([N+](=O)[O-])c1 ?
HCT116 bCat-KO: 2.1*; HCT116 PTEN-null: 9

Results for c1ccc(-n2cnc3cc(NCc4cccs4)ccc32)cc1 ?
H69AR growth 86K: 23*; HCT116 bCat-KO: 13; HCT116 PTEN-null: 16; Fibroblast inh: 61; HUVEC prolif 384: 73

Results for N#CC1=C(N)Oc2cc(N)ccc2C1C1CC=CCC1 (stereo not drawn) ?
H69AR growth 86K: 29*; HCT116 bCat-KO: 22; HCT116 PTEN-null: 22; Fibroblast inh: 96; HUVEC prolif 384: 61

Results for O=C(CN(c1cccc(C(F)(F)F)c1)S(=O)(=O)c1ccc(Cl)c([N+](=O)[O-])c1)NCc1ccc(F)cc1 ?
HCT116 bCat-KO: 49; HCT116 PTEN-null: 44

What do the screens show for `CCc1ccc(C2NC(=S)NC3=C2C(=O)N(c2ccccc2OC)C(c2ccc(CC)cc2)N3)cc1` (stereo not drawn)?
HCT116 bCat-KO: 75; HCT116 PTEN-null: 71

Results for CC(=O)c1cc2c(cc1NS(=O)(=O)c1ccccc1)OCO2 ?
H69AR growth 86K: 82; HCT116 bCat-KO: 87; HCT116 PTEN-null: 88; Fibroblast inh: 84; HUVEC prolif 384: 80

What do the screens show for `Cc1sc(NC(=O)c2ccc(Br)s2)c(C(N)=O)c1C`?
H69AR growth 86K: 50; HCT116 bCat-KO: 84; HCT116 PTEN-null: 85; Fibroblast inh: 84; HUVEC prolif 384: 94

How did COC(=O)C1CCN(C(=O)c2c(-c3ccccc3Cl)noc2C)CC1 do in these assays?
H69AR growth 86K: 88; HCT116 bCat-KO: 96; HCT116 PTEN-null: 111; Fibroblast inh: 96; HUVEC prolif 384: 97

How did Cc1ccc(C(=O)c2cc(C)sc2NC(=O)CN2CCN(C(=O)c3ccco3)CC2)cc1 do in these assays?
H69AR growth 86K: 28*; HCT116 bCat-KO: 68; HCT116 PTEN-null: 71; Fibroblast inh: 86; HUVEC prolif 384: 70

Results for CCOC(=O)C1=C(CSCc2ccccc2)NC(=O)NC1c1cc(C)ccc1C (stereo not drawn) ?
H69AR growth 86K: 32*; HCT116 bCat-KO: 53; HCT116 PTEN-null: 49; Fibroblast inh: 98; HUVEC prolif 384: 94

Results for Cn1c(N)c(C(=O)c2ccc(F)cc2F)c(=O)n(C)c1=O ?
HCT116 bCat-KO: 95; HCT116 PTEN-null: 92

What do the screens show for `CN1CCc2c(sc3nc(SCC(=O)N4CCOCC4)nc(N)c23)C1`?
H69AR growth 86K: 89; HCT116 bCat-KO: 88; HCT116 PTEN-null: 91; Fibroblast inh: 96; HUVEC prolif 384: 98

How did COc1ccc(CCC(=O)N2CCN(S(=O)(=O)c3ccc4ccccc4c3)CC2)cc1 do in these assays?
H69AR growth 86K: 54; HCT116 bCat-KO: 84; HCT116 PTEN-null: 82; Fibroblast inh: 96; HUVEC prolif 384: 96

What do the screens show for `COc1ccccc1S(=O)(=O)Cc1ccc(C(=O)N2CCN(c3ccccc3)CC2)o1`?
H69AR growth 86K: 80; HCT116 bCat-KO: 66; HCT116 PTEN-null: 64; Fibroblast inh: 95; HUVEC prolif 384: 106

How did Cc1cc(C(=O)NCC2CCCO2)n(-c2ccccc2)n1 (stereo not drawn) do in these assays?
H69AR growth 86K: 94; HCT116 bCat-KO: 96; HCT116 PTEN-null: 97; Fibroblast inh: 100; HUVEC prolif 384: 97

How did Cc1ccc2oc(-c3ccc(NC(=O)CC(C)C)cc3)nc2c1 do in these assays?
H69AR growth 86K: 98; HCT116 bCat-KO: 86; HCT116 PTEN-null: 102; Fibroblast inh: 94; HUVEC prolif 384: 106

What do the screens show for `OCCN1CCN(C2Cc3cc(Cl)ccc3Sc3ccc(Cl)cc32)CC1` (stereo not drawn) (tested in a mixture with another compound)?
H69AR growth 86K: 8.9*; HCT116 bCat-KO: 33; HCT116 PTEN-null: 44; Fibroblast inh: 92; HUVEC prolif 384: 2.4*

How did Cc1ccc(S(=O)(=O)N2CCN(C(=O)CCC(=O)NCc3ccc(F)cc3)CC2)cc1 do in these assays?
HCT116 bCat-KO: 93; HCT116 PTEN-null: 92

What do the screens show for `CCN(CC)S(=O)(=O)c1ccc(Cl)c(C(=O)Nc2cc(C)nn2-c2ccccc2C(F)(F)F)c1`?
HCT116 bCat-KO: 75; HCT116 PTEN-null: 75

What do the screens show for `Cc1ccc(-n2nc3c([n+]2[O-])CCc2c-3no[n+]2[O-])cc1`?
H69AR growth 86K: 38*; HCT116 bCat-KO: 26; HCT116 PTEN-null: 19; Fibroblast inh: 94; HUVEC prolif 384: 97

How did COc1ccc(-c2[nH]ncc2-c2ccc3c(c2)OCCO3)c(O)c1 do in these assays?
HCT116 bCat-KO: 86; HCT116 PTEN-null: 80

What do the screens show for `Cc1ccc(-c2[nH]c3ccccc3c2SCCNC(=O)c2ccc(S(=O)(=O)N3CCOCC3)cc2)cc1`?
HCT116 bCat-KO: 0.8*; HCT116 PTEN-null: 0.8*

What do the screens show for `Cn1c(C(=O)NCCCN2CCc3ccccc3C2)cc2c(=O)n(C)c3ccccc3c21`?
H69AR growth 86K: 35*; HCT116 bCat-KO: 46; HCT116 PTEN-null: 53; Fibroblast inh: 67; HUVEC prolif 384: 52

Results for Cc1cc(C(=O)Nc2sc3c(c2C#N)CCC(C)C3)cs1 (stereo not drawn) ?
H69AR growth 86K: 19*; HCT116 bCat-KO: 69; HCT116 PTEN-null: 68; Fibroblast inh: 110; HUVEC prolif 384: 103

How did Cc1cc(C)c2nc(C(F)(F)F)c(C#N)c(N)c2c1 do in these assays?
H69AR growth 86K: 40*; HCT116 bCat-KO: 84; HCT116 PTEN-null: 101; Fibroblast inh: 95; HUVEC prolif 384: 41

Results for CN1CCN(CCCN2c3ccccc3Sc3ccc(C(F)(F)F)cc32)CC1 ?
H69AR growth 86K: 0.6*; HCT116 bCat-KO: 1.7*; HCT116 PTEN-null: 1.5*; Fibroblast inh: 62; HUVEC prolif 384: 2.4*

How did O=C(CN1CCN(Cc2ccccc2)CC1)N1CCCc2c1c(=O)oc1ccc(O)cc21 do in these assays?
H69AR growth 86K: 7.6*; HCT116 bCat-KO: 38; HCT116 PTEN-null: 34; Fibroblast inh: 82; HUVEC prolif 384: 31

Results for Cc1ccc2nc(NC(=O)CN(C)S(=O)(=O)c3ccc(Br)s3)sc2c1 ?
H69AR growth 86K: 21*; HCT116 bCat-KO: 22; HCT116 PTEN-null: 21; Fibroblast inh: 97; HUVEC prolif 384: 57

How did CCOc1ccccc1C(=O)Nc1cccc(-c2nnc(-c3ccccc3)o2)c1 do in these assays?
H69AR growth 86K: 8.7*; HCT116 bCat-KO: 63; HCT116 PTEN-null: 63; Fibroblast inh: 87; HUVEC prolif 384: 48

Results for CCOC(=O)N1CCC(Nc2ncnc3c2cnn3-c2ccccc2)CC1 ?
H69AR growth 86K: 28*; HCT116 bCat-KO: 93; HCT116 PTEN-null: 92; Fibroblast inh: 99; HUVEC prolif 384: 93

What do the screens show for `COc1cc(/C=C/C(=O)c2c(O)cc(C)oc2=O)cc(OC)c1O`?
H69AR growth 86K: 25*; HCT116 bCat-KO: 83; HCT116 PTEN-null: 73; Fibroblast inh: 70; HUVEC prolif 384: 79

Assay outcomes (PubChem BioAssay)
